Measured values from ChEMBL document CHEMBL1125733, “Fluoronaphthyridines and -quinolones as antibacterial agents. 3. Synthesis and structure-activity relationships of new 1-(1,1-dimethyl-2-fluoroethyl), 1-[1-methyl-1-(fluoromethyl)-2-fluoroethyl], and 1-[1,1-(difluoromethyl)-2-fluoroethyl] substituted derivatives” (J Med Chem, 1991).
Values after ≈ are worked out from the molar mass of the structure shown.

What was measured:
Mus musculus [1] = assay: Compound was evaluated in vivo in blood samples from the orbital sinus for its concentration using Area under the time-concentration curve after 40 mg/kg intramuscular administration to mice; type: ADME, organism-based; parameters: dose 40 mg/kg, route intramuscular; conditions: im
In short: (§1)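 Mice were dosed at 40 mg/kg, either orally with a blunt needle and syringe or intramuscularly, with separate groups for each route. Blood was drawn from the orbital sinus at 5, 15, 30, 60, 120 and 180 min. Urine was pooled over 24 h. Drug levels were measured by agar disk diffusion microbioassay with Salmonella enteritidis A9531 as the assay organism.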

[2] = Compound was evaluated in vivo in blood samples from the orbital sinus for its concentration after a intramuscular administration 40 mg/kg in mice; type: ADME, organism-based; parameters: dose 40 mg/kg, route intramuscular; conditions: mouse, im; in short: as §1
[3] = Compound was evaluated in vivo in blood samples from the orbital sinus for its half life after 40 mg/kg of intramuscular administration in mice.; type: ADME, organism-based; parameters: dose 40 mg/kg, route intramuscular; conditions: mouse, im
Bacteroides fragilis = assay: Compound was tested in vitro for its antibacterial activity (minimum inhibitory concentration) against Bacteroides fragilis A 22862.; type: functional; conditions: A22862
Enterococcus faecalis [4] = assay: In vitro antibacterial activity against Enterococcus faecalis A 9809; type: functional
Escherichia coli [5] = assay: In vitro antibacterial activity against Escherichia coli A 15119; type: functional
Enterobacter cloacae = assay: In vitro antibacterial activity against Enterobacter cloacae A 9656; type: functional
Haemophilus influenzae = assay: In vitro antibacterial activity against Haemophilus influenzae A 21515; type: functional
Klebsiella pneumoniae = assay: In vitro antibacterial activity against Klebsiella pneumoniae A 9664; type: functional
Morganella morganii = assay: In vitro antibacterial activity against Morganella morganii A 15153; type: functional
Mus musculus [6] = assay: Compound was evaluated in vivo in urine sample collected over 24 hours for its concentration after 40 mg/kg intramuscular administration to mice; type: functional; in short: as §1
Mus musculus [7] = assay: Compound was evaluated in vivo in urine sample collected over 24 hours for its concentration after 40 mg/kg peroral administration to mice; type: functional; conditions: route oral; in short: as §1
Pseudomonas aeruginosa [8] = assay: Compound was tested in vitro for its antibacterial activity (minimum inhibitory concentration, MIC) against Pseudomonas aeruginosa A 9843; type: functional
Proteus mirabilis = assay: In vitro antibacterial activity (minimum inhibitory concentration, MIC) against Proteus mirabilis A 9900; type: functional
Pseudomonas aeruginosa [9] = assay: Compound was tested for the dose to protect 50% of mice from lethal infection against Pseudomonas aeruginosa A9843 after peroral administration to OF1-strain of female Swiss mice.; type: functional; conditions: po, read-out: PD50
In short: (§2)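 Compounds dissolved in sterile water and given orally to female OF1 Swiss mice weighing 18-25 g, five mice per group.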

[10] = Compound was tested for the dose to protect 50% of mice from lethal infection against Streptococcus pneumoniae after peroral administration to OF1-strain of female Swiss mice.; type: functional; conditions: po, read-out: PD50; in short: as §2
Staphylococcus aureus [11] = assay: Compound was tested for the dose to protect 50% of mice from lethal infection against Staphylococcus aureus A 9606 after peroral administration to OF1-strain of female Swiss mice.; type: functional; conditions: po, read-out: PD50; in short: as §2
Serratia marcescens = assay: In vitro antibacterial activity (minimum inhibitory concentration) against Serratia marcescens A 20019.; type: functional
Streptococcus pneumoniae = assay: In vitro antibacterial activity against Streptococcus pneumoniae A 9585; type: functional
Staphylococcus aureus [12] = assay: In vitro antibacterial activity against Staphylococcus aureus A 24227; type: functional
Staphylococcus aureus [13] = assay: In vitro antibacterial activity (minimum inhibitory concentration, MIC) against Staphylococcus aureus A 9537.; type: functional
Mus musculus [14] = species on record: Mus musculus; conditions: in vivo, po, 40 mg/kg
Canis familiaris [15] = species on record: Canis familiaris; conditions: dog, in vivo, po, 25 mg/kg
in vivo [16] = conditions: dog, po, 25 mg/kg
in vivo [17] = conditions: mouse, blood, po, 40 mg/kg
in vivo [18] = conditions: dog, po, 25 mg/kg; remark: listed apart in the source
Canis familiaris [19] = assay: Compound was evaluated in vivo in urine sample collected over 24 hours for its concentration after 25 mg/kg peroral administration to dogs.; conditions: route oral
[20] = Compound was evaluated in vivo in blood samples from the orbital sinus for its concentration after a peroral administration of 40 mg/kg in mice; type: ADME, organism-based; parameters: dose 40 mg/kg, route oral; conditions: mouse, po; in short: as §1
Escherichia coli [21] = assay: Compound was tested for the dose to protect 50% of mice from lethal infection against Escherichia coli A 15119 after peroral administration to OF1-strain of female Swiss mice.; type: functional; conditions: po, read-out: PD50; in short: as §2
Mus musculus [22] = assay: Compound was evaluated in vivo in urine sample collected over 24 hours for its concentration after 40 mg/kg an intramuscular administration to mice; type: functional; in short: as §1
[23] = Compound was evaluated in vivo in blood samples from the orbital sinus for its concentration after an intramuscular administration of 40 mg/kg in mice.; type: ADME, organism-based; parameters: dose 40 mg/kg, route intramuscular; conditions: mouse, im; in short: as §1
in vivo [24] = conditions: mouse, blood, po, 40 mg/kg; remark: listed apart in the source
Enterococcus faecalis [25] = assay: Compound was tested in vitro for its antibacterial activity (minimum inhibitory concentration) against Enterococcus faecalis A 9809 (gram positive).; type: functional

Compound	AUC (Mus musculus [1])	Cmax [2]	half-life [3]	MIC (Bacteroides fragilis)	MIC (Enterococcus faecalis [4])	MIC (Escherichia coli [5])	MIC (Enterobacter cloacae)	MIC (Haemophilus influenzae)	MIC (Klebsiella pneumoniae)	MIC (Morganella morganii)	UR (Mus musculus [6])	UR (Mus musculus [7])	MIC (Pseudomonas aeruginosa [8])	MIC (Proteus mirabilis)	ED50 (Pseudomonas aeruginosa [9])	MIC (Serratia marcescens)	MIC (Streptococcus pneumoniae)	MIC (Staphylococcus aureus [12])	MIC (Staphylococcus aureus [13])	AUC (Mus musculus [14])	further results
CC(C)(CF)n1cc(C(=O)O)c(=O)c2cc(F)c(N3CC[C@H](N)C3)cc21.CS(=O)(=O)O	14000 ng·h/mL	8000 ng/mL	1.82 h	2 µg/mL	0.13 µg/mL	0.002 µg/mL	0.004 µg/mL	0.016 µg/mL	0.004 µg/mL	0.002 µg/mL	27%	4%	0.13 µg/mL	0.004 µg/mL	23.7 mg/kg	0.016 µg/mL	0.06 µg/mL	0.016 µg/mL	0.03 µg/mL	600 ng·h/mL	ED50 [10]: > 50 mg/kg; ED50 (Staphylococcus aureus [11]): 26.4 mg/kg; AUC (Canis familiaris [15]): 7300 ng·h/mL; S: 370 µg/mL; Cmax (in vivo [16]): 600 ng/mL; Cmax (in vivo [17]): 1000 ng/mL; half-life (in vivo [18]): 7 h; UR (Canis familiaris [19]): 4.6%
CC(C)(C)n1cc(C(=O)O)c(=O)c2cc(F)c(N3CC[C@H](N)C3)cc21.CS(=O)(=O)O	15000 ng·h/mL		0.9 h	8 µg/mL	0.13 µg/mL	0.016 µg/mL	0.06 µg/mL	0.008 µg/mL	0.5 µg/mL	0.13 µg/mL		14%	0.25 µg/mL	0.06 µg/mL	10.2 mg/kg	0.13 µg/mL	0.06 µg/mL	0.03 µg/mL	0.008 µg/mL	5000 ng·h/mL	Cmax [20]: 3000 ng/mL; ED50 (Escherichia coli [21]): 9.5 mg/kg; UR (Mus musculus [22]): 24%; ED50 [10]: > 25 mg/kg; ED50 (Staphylococcus aureus [11]): 14.4 mg/kg; Cmax [23]: 6000 ng/mL; AUC (Canis familiaris [15]): 30000 ng·h/mL; S: 250 µg/mL; Cmax (in vivo [16]): 2800 ng/mL; half-life (in vivo [18]): 4 h; half-life (in vivo [24]): 1.1 h; UR (Canis familiaris [19]): 7.7%
CC(C)(C)n1cc(C(=O)O)c(=O)c2cc(F)c(N3C[C@H]4CC3CN4)cc21						0.5 µg/mL (≈ 1.39 µM)	0.25 µg/mL (≈ 0.696 µM)		0.13 µg/mL (≈ 0.362 µM)	2 µg/mL (≈ 5.56 µM)			0.5 µg/mL (≈ 1.39 µM)	4 µg/mL (≈ 11.1 µM)		4 µg/mL (≈ 11.1 µM)			0.5 µg/mL (≈ 1.39 µM)		MIC (Enterococcus faecalis [25]): 2 µg/mL (≈ 5.56 µM)
CN1CCN(c2c(F)cc3c(=O)c(C(=O)O)cn(CCF)c3c2F)CC1 [FLEROXACIN]	32000 ng·h/mL	20000 ng/mL	1.02 h	1 µg/mL (≈ 2.71 µM)	8 µg/mL (≈ 21.7 µM)	0.03 µg/mL (≈ 0.0812 µM)	0.13 µg/mL (≈ 0.352 µM)	0.13 µg/mL (≈ 0.352 µM)	0.13 µg/mL (≈ 0.352 µM)	0.03 µg/mL (≈ 0.0812 µM)	64%	51%	2 µg/mL (≈ 5.42 µM)	0.06 µg/mL (≈ 0.162 µM)		0.13 µg/mL (≈ 0.352 µM)	2 µg/mL (≈ 5.42 µM)	0.25 µg/mL (≈ 0.677 µM)	0.06 µg/mL (≈ 0.162 µM)	23000 ng·h/mL	Cmax (in vivo [17]): 12000 ng/mL; half-life (in vivo [24]): 0.967 h
